ChEMBL document CHEMBL1122570, “Studies on 1,2,3-triazoles. 10. Synthesis and antiallergic properties of 9-oxo-1H,9H-benzothiopyrano[2,3-d]-1,2,3-triazoles and their S-oxides” (1984)

These compounds were tested on Rattus norvegicus (assay: Compound was evaluated for its antiallergic activity in rat passive cutaneous anaphylaxis (PCA) test by the intravenous administration.).
Type: functional
How it was run: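 Male Sprague–Dawley rats (250–300 g) sensitized intradermally on shaved backs with six twofold dilutions (typically 1:4–1:128) of rat anti-ovalbumin serum in 0.9% saline. After 72 h, compound given iv to groups of six just before iv challenge with 1% ovalbumin plus pontamine sky-blue. Killed at 20 min and wheal diameters measured. Inhibition computed against vehicle controls; ED50 from log-dose regression with 95% confidence limits.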

| SMILES | ED50 |
| --- | --- |
| O=C1c2ccccc2S(=O)(=O)c2[nH]nnc21 | 6.14 mg/kg |
| O=c1c2ccccc2[s+]([O-])c2[nH]nnc12 (stereo not given) | 1.23 mg/kg |
| Cc1cc2sc3nnnc-3c(O)c2cc1C | 0.43 mg/kg |
| Cc1ccc2c(c1)C(=O)c1[nH]nnc1S2(=O)=O | 5.88 mg/kg |
| Cc1cc2c(cc1C)S(=O)(=O)c1nn[nH]c1C2=O | 0.6 mg/kg |
| Cc1ccc2sc3nnnc-3c(O)c2c1C | 3.18 mg/kg |
| Oc1c2nnnc-2sc2ccccc12 | 1.43 mg/kg |
| COc1ccc2sc3nnnc-3c(O)c2c1 | 1.59 mg/kg |
| Cc1ccc2c(c1C)C(=O)c1[nH]nnc1S2(=O)=O | > 1 mg/kg |
| Cc1ccc2sc3nnnc-3c(O)c2c1 | 11.4 mg/kg |
